Article PMC2813939 (Neuropsychopharmacology : official publication of the …, 2009)
Several values for one entry are separate records, joined by “and”; a condition that tells them apart may be missing. Equal entries are not always repeated. Where two headings read alike, the source gives them in different places.

How the values were obtained:
[1] = cited from earlier work
[2] = target: T1, human D2 receptor (short isoform, D2S) (Homo sapiens, UniProt P14416); assay: cell-based; format: binding
[3] = target: T1, human D2 receptor (short isoform, D2S); format: binding
[4] = target: T1, human D2 receptor (short isoform, D2S); format: binding; remark: listed apart in the source
arrestin3 = format: cell-based, rat; conditions: tetracycline 1 μg/ml 24 h; triple-transfected cells vs untreated cells; n=2
Method in brief: (§1)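 T-REx-293 cells stably triple-transfected with D2S receptor, tetracycline-inducible GRK2 and arrestin3; tetracycline 1 μg/ml (final) or vehicle 24 h at 36 °C. Lysed in 1% dodecyl maltopyranoside/PBS with protease inhibitors and N-ethylmaleimide; 20 μg protein run on 7.5% SDS-PAGE, PVDF. Rabbit polyclonal primaries 1 h RT (anti-GRK2 1:1000; anti-arrestin3 1:500), HRP anti-rabbit 1:15,000; ECL-Plus imaging and quantitation; % increase versus untreated cells.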

GRK2 = assay: Western blot of tetracycline-induced GRK2 expression in triple-transfected cells; format: cell-based, bovine; conditions: tetracycline 1 μg/ml 24 h; triple-transfected cells vs untreated cells; n=3
Method in brief: as §1

[5] = internalized (Q+/MTSET+) vs surface (Q-/MTSET-)
[6] = read-out: Internalized D2 receptor (Q+/MTSET+) KI(i)
[7] = read-out: Surface D2 receptor (Q-/MTSET-) KI(s)

T1 sequence (P14416 1-414 isoform P14416-2): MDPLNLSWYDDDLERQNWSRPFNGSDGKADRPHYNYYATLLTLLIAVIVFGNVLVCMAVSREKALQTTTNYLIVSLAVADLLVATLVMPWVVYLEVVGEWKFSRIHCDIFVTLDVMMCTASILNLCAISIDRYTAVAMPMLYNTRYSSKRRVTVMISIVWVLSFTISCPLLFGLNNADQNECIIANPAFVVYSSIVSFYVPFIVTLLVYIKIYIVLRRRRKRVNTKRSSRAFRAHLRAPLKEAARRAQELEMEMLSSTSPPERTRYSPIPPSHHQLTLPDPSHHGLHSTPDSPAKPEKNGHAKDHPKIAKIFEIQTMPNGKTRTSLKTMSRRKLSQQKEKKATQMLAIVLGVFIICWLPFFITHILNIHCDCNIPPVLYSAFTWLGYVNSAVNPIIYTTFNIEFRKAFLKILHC

SMILES: CCCN1CCOC2c3cc(O)ccc3CCC21 (single isomer, unassigned; (+)) [PHNO, (+)-4-propyl-3,4,4a,5,6,10b-hexahydro-2H-naphtho[1,2-b][1,4]oxazin-9-ol]
- Lipophilicity (Log P) ([1]; ref Wilson et al, 2005): 2.1 ^d†

SMILES: CC[11CH2]N1CCc2cccc3c2C1Cc1ccc(O)c(O)c1-3 (single isomer, unassigned; (-)) [NPA, (-)-N-[11C]propyl-norapomorphine]
- Lipophilicity (Log P) ([1]; ref Wilson et al, 2005): 2.5 ^d†

SMILES: CCN1CCC[C@H]1CNC(=O)c1cc(I)cc(OC)c1OC [Epidepride]
- Lipophilicity (Log kw) ([1]; ref Kessler et al, 1991): 2.1 ^c‡
- Affinity shift Ki(i)/Ki(s) [2]: 2.4

SMILES: CCN1CCC[C@H]1CNC(=O)c1cc(Br)cc(OC)c1OC [FLB 457]
- Lipophilicity (Log kw) ([1]; ref Loc'h et al, 1996): 1.9 ^b‡
- Affinity shift Ki(i)/Ki(s) [2, 5]: 3.0
- Ki [2, 6]: 0.09 ± 0.02 nM
- Ki [2, 7]: 0.03 ± 0.01 nM

SMILES: C=CCN1CCC[C@H]1CNC(=O)c1cc(CCCF)cc(OC)c1OC [Fallypride]
- Lipophilicity (Log P) ([1]; ref Laruelle, 2000): 2.4 ^a†
- Ki ([2]; Internalized D2 receptor (Q+/MTSET+) KI(i)): 0.92 ± 0.31 nM
- Ki ([2]; Surface D2 receptor (Q-/MTSET-) KI(s)): 0.32 ± 0.06 nM
- Affinity shift Ki(i)/Ki(s) [2, 5]: 2.9

SMILES: CCN1CCC[C@H]1CNC(=O)c1c(OC)ccc(I)c1O [IBZM]
- Ki [2, 6]: 0.23 ± 0.11 nM
- Ki [2, 7]: 0.19 ± 0.05 nM

SMILES: CCN1CCC[C@H]1CNC(=O)c1c(OC)ccc([123I])c1O [IBZM]
- Lipophilicity (Log P) ([1]; ref Laruelle, 2000): 2.8 ^a†
- Affinity shift Ki(i)/Ki(s) [2, 5]: 1.2

SMILES: C[N+](C)(C)CCSS(C)(=O)=O.[Br-] [MTSET, [2-(trimethylammonium)ethyl] methanethiosulfonate bromide]
- [3H]NMSP binding remaining, % of the total binding [3]: 10%

SMILES: CN1CN(c2ccccc2)C2(CCN(CCCC(=O)c3ccc(F)cc3)CC2)C1=O [NMSP, N-methylspiperone]
- Lipophilicity (Log P) ([1]; ref Laruelle, 2000): 3.3 ^a†

SMILES: CCN1CCC[C@H]1CNC(=O)c1c(O)c(Cl)cc(Cl)c1OC [Raclopride]
- increase in the Ki at internalized receptors (decrease in affinity) [2]: about 2 fold

SMILES: CCN1CCCC1CNC(=O)c1cc(S(N)(=O)=O)ccc1OC (stereo not drawn) [Sulpiride]
- fraction of D2 receptors with high affinity [4]: 90% and 55% and 89.9%
- fraction of D2 receptors on the surface [2]: 80.9%
- fraction of D2 receptors on the surface (high affinity) [2]: 85.8% and 43.1%

SMILES: CN(C)[C@@H]1C(O)=C(C(N)=O)C(=O)[C@@]2(O)C(O)=C3C(=O)c4c(O)cccc4[C@@](C)(O)[C@H]3C[C@@H]12 [Tetracycline]
- increase in arrestin3 expression (arrestin3): 538 ± 75%
- increase in GRK2 expression (GRK2): 190 ± 24%
